Measurements collected from several papers.
Each line is one published result; the experiments were not run side by side.

Compound | technique | medium | time | pH | temperature | solubility
CC[C@H](C)[C@H](NC(=O)[C@H](Cc1ccccc1)NC(=O)[C@H](Cc1ccc(O)cc1)NC(=O)[C@@H]1CCCN1C(=O)[C@@H](N)Cc1ccc(O)cc1)C(=O)N1CCC[C@H]1C(=O)N[C@@H](C)C(=O)NCC(=O)N[C@H](CCCCN)C(=O)NCC(=O)N[C@@H](CCC(=O)O)C(=O)N[C@H](C(=O)N[C@@H](CC(N)=O)C(=O)N[C@@H](CC(C)C)[C@@H](O)CC(=O)N[C@H](C(=O)N[C@@H](C)C(=O)N[C@@H](CCC(=O)O)C(=O)N1CCC[C@@H]1C(=O)N[C@@H](CCCCNC(=O)CCC(=O)O[C@H]1CC[C@@]2(C)C(=CC[C@H]3[C@@H]4CC[C@H]([C@H](C)CCCC(C)C)[C@@]4(C)CC[C@@H]32)C1)C(N)=O)C(C)C)C(C)C |  | aqueous buffer |  | pH 6.5 |  | > 2450 µg/mL
CC[C@H](C)[C@H](NC(C)=O)C(=O)N[C@H]1CSSC[C@@H](C(=O)N[C@H](C(N)=O)[C@@H](C)O)NC(=O)[C@H](CCCNC(=N)N)NC(=O)[C@H](Cc2c[nH]cn2)NC(=O)[C@](C)(CC)NC(=O)CNC(=O)[C@H](Cc2c[nH]c3ccccc23)NC(=O)[C@H](CC(=O)O)NC(=O)[C@H](CCC(N)=O)NC(=O)[C@H](Cc2c[nH]c3ccccc23)NC(=O)[C@H](C(C)C)NC1=O |  | PBS |  | pH 7.4 |  | 3470 µg/mL
CNC(=O)O[C@@H](C)/C=C\C(=O)N[C@H]1CC[C@@H](C/C=C(C)/C=C/[C@@H]2C[C@]3(CO3)CC(C)(C)O2)CC1 | HPLC | PBS |  |  |  | 45 µM
CC(=O)N[C@@H](CC(N)=O)C(=O)N[C@@H](CCCNC(=N)N)C(=O)N[C@@H](CC(C)C)C(=O)N[C@H]1CSSC[C@@H](C(=O)N[C@H](C(N)=O)[C@@H](C)O)NC(=O)[C@H](CCCNC(=N)N)NC(=O)[C@H](Cc2c[nH]cn2)NC(=O)[C@H](Cc2cccc3ccccc23)NC(=O)CNC(=O)[C@H](Cc2c[nH]c3ccccc23)NC(=O)[C@H](CC(=O)O)NC(=O)[C@H](CCC(N)=O)NC(=O)[C@H](Cc2cccc3ccccc23)NC(=O)[C@H](C(C)C)NC1=O |  | PBS |  | pH 7.4 |  | 300 µg/mL
C#Cc1ccc2c(c1)C(c1ccccn1)=NCc1c(-c3cnco3)ncn1-2.Cl |  | water | 24 h |  | 25 °C | 5560 µg/mL
CCCSc1ccc2nc(NC(=O)OC)[nH]c2c1 |  | water | 24 h |  |  | < 1 µg/mL
CCc1cc(OC)cc2c(/C=N/NC(=N)NCCc3ccc(C#N)cc3)c[nH]c12 |  | PBS | 2 h | pH 7.4 |  | 55.5 µM
CCCCCCC#Cc1cncc(-c2nnc(SCc3cc([N+](=O)[O-])cc([N+](=O)[O-])c3)n2C)c1 |  | PBS |  |  |  | < 1.6 µM
O=C1C=C(N(Cc2ccc(Cl)nc2)CC(F)F)CO1 |  | water |  | pH 7 |  | 3000 µg/mL
COc1ccc(NC(=O)N2CCCCN3[C@H](CN(C)C)[C@H](c4ccc(C#Cc5ccccc5)cc4)[C@@H]3C2)cc1 |  | aqueous buffer |  | pH 7 |  | 33 µM
Clc1ccc(CSc2nnc(-c3ccccn3)n2Cc2ccco2)cc1Cl |  | aqueous buffer |  | pH 6.2 |  | 0.29 µg/mL
CC[C@H](C)[C@H](NC(C)=O)C(=O)N[C@H]1CSSC[C@@H](C(=O)N[C@H](C(N)=O)[C@@H](C)O)NC(=O)[C@H](CCCNC(=N)N)NC(=O)[C@H](Cc2cnc[nH]2)NC(=O)[C@H](Cc2cccc3ccccc23)NC(=O)CNC(=O)[C@H](Cc2c[nH]c3ccccc23)NC(=O)[C@H](CC(=O)O)NC(=O)[C@H](CCC(N)=O)NC(=O)[C@H](Cc2c[nH]c3ccccc23)NC(=O)[C@H](C(C)C)NC1=O |  | PBS |  | pH 7.4 |  | 150 µg/mL
COc1cc([C@@H]2c3cc4c(cc3[C@H](O)[C@H]3COC(=O)[C@H]23)OCO4)cc(OC)c1OC |  | water |  |  |  | 2200 µg/mL
CC[C@H](C)[C@H](NC(=O)[C@H](CO)NC(=O)[C@H](CCCNC(=N)N)NC(C)=O)C(=O)N[C@H]1CSSC[C@@H](C(=O)N[C@H](C(N)=O)[C@@H](C)O)NC(=O)[C@H](CCCNC(=N)N)NC(=O)[C@H](Cc2cnc[nH]2)NC(=O)[C@H](C)NC(=O)CNC(=O)[C@H](Cc2c[nH]c3ccccc23)NC(=O)[C@H](CC(=O)O)NC(=O)[C@H](CCC(N)=O)NC(=O)[C@H](Cc2ccc(O)cc2)NC(=O)[C@H](C(C)C)NC1=O |  | PBS |  | pH 7.4 |  | 2840 µg/mL
O=C(Nc1ccc(-c2ccc(C(=O)Nc3cccc4cccc(S(=O)(=O)O)c34)cc2)cc1)c1ccc([N+](=O)[O-])cc1 |  | water |  |  |  | 4.7 µg/mL
